Compound activity deposited in PubChem BioAssay by several laboratories.
MT1-MMP act inh – MT1-MMP (human) activation inhibition; AID 651647; GFP/RFP ratio change, % at 20 µM; 360,000 tested, 0.061% active; HT1080 RFP-PRO-GFP cells, GFP/RFP ratio fluorescence, overnight; percent of plate control window, DMSO zero;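 active means GFP/RFP ratio change of at least 30% with cell ATP level not reduced by more than half and red fluorescence within 50% of control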
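Assay system: RFP-PRO-GFP reporter HT1080 cells; read-out basis: GFP/RFP fluorescence ratio; benchmarks: DMSO wells and RFP-L50D-GFP cells; doses: 20 µM single dose, 1% DMSO; schedule: overnight cell settling, then overnight compound exposure, 37 °C, 5% CO2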
iPSC survival up – increases survival of single human iPS cells; hiPSC single-cell survival, ATPlite luminescence; 100% = ROCK inhibitor wells, 0% = DMSO; survival enhancement, % at 20 µM; 360,000 tested, 0.044% active; AID 602274; in the data active means survival enhancement above about 18%;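 further: cells exposed to compounds for 16 hours before the ATP read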
SKN-1 inh – C. elegans SKN-1 inhibition; C. elegans VP596 Pgst-4::GFP/RFP ratio, acrylamide-induced, 24 h; inhibition, % at 21.8 µM; 360,000 tested, 0.49% active; AID 624304;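 active means interference check ratio from 0.5 to 1.5 plus GFP to RFP signal ratio inhibition reaching or exceeding a fixed threshold, cut at about 30% in these data, passing the limit was not always enough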
Cneo AK release – causes C. neoformans cell lysis | 360,000 tested, 0.2% active | AID 651654 | adenylate kinase release luminescence, 4 h; normalised: neutral wells 0, clomiphene wells 100 | lysis activity, % at 15 µM;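 active means mean lysis activity across replicates of at least 80%, whatever share of replicates individually reach that level; inactive means mean lysis activity below 80%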
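read-out = cell lysis signal | test system = log-phase Cryptococcus neoformans yeast cells | input = cells at 5 × 10^6 per mL | medium = fresh YPD growth medium | signal = luminescent adenylate kinase detection reagent | timing = 4 h at 37 °C static, read 1 h later | dosing = single dose | controls = Clomiphene as positive lysis control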
Ecoli rRNA inh – selective bacterial rRNA inhibition in E. coli; GFP signal change (wild-type ribosome), % (no concentration beside the values); AID 720706; E. coli WT GFP vs humanized-ribosome RFP mutants, fluorescence, 24 h; hits give low values; DMSO median 0, no signal -100; 350,000 tested, 1.6% active;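 active means significant combined selectivity score with lowered wild-type GFP, culture density cut under 30%, mutant RFP and density less affected; inactive means any of these conditions unmet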
DAGLB inhibitor – blocks human DAGLB lipase activity; HEK293T DAGLB membrane lysate, EnzChek fluorogenic substrate; inhibition, % at 5.17 µM; 340,000 tested, 0.059% active; AID 504411; in the data active means inhibition above about 34%;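 further: 0% = enzyme with vehicle and 100% = wells lacking enzyme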
Target sequence (Q8NCG7 whole entry, looked up): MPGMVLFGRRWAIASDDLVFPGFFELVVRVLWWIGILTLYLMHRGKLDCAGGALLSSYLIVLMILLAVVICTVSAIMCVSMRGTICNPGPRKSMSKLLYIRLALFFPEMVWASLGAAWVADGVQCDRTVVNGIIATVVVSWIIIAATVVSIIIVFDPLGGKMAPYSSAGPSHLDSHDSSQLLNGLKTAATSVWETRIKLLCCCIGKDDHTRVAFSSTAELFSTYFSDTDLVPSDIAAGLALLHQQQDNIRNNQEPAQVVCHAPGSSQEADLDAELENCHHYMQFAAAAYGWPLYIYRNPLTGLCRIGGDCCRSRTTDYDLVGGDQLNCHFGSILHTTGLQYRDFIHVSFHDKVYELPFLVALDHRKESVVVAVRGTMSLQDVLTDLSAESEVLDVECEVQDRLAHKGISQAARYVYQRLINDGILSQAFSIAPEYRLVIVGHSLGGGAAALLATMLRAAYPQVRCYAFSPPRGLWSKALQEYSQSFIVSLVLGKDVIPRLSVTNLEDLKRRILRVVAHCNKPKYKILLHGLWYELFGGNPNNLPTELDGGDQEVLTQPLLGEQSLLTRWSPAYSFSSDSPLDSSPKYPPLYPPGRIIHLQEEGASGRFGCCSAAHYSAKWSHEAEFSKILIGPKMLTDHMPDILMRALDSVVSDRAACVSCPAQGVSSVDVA
Starred values were filed as active, the others as inactive; . = no result shown; ! = not active in a repeat. Only some compounds are listed: those with a hit (about 1.8% of all), similar ones and a draw of the others.

SMILES	MT1-MMP act inh	iPSC survival up	SKN-1 inh	Cneo AK release	Ecoli rRNA inh	DAGLB inhibitor
COCc1cc(C)nc(SCC(=O)Nc2ccc(C)c(C)c2)c1C#N	-4.8	2.0	45.3*	2.2	.	-5.4
COc1ccc(CN(C)CC(=O)Nc2cccc3ccccc23)cc1F	8.8	0.7	19.6	-1.1	-15.3	-4.8
C[C@H](CO)N1C[C@H](C)[C@H](CN(C)Cc2ccncc2)Oc2ccc(NC(=O)CCC(F)(F)F)cc2C1=O	.	.	.	149.1*	2.3	.
C=CCc1c(C)nc2c(C)cccc2c1SC(=N)N	1.4	-0.1	19.5	-1.0	-22.5*	-3.6
O=C(NNC(=O)c1ccccc1O)c1ccc(-c2ccc([N+](=O)[O-])cc2)o1	6.0	-0.2	-7.8	.	-24.5*	12.2
COc1cccc(NC(=O)COC(=O)c2sccc2C)c1	0.1	3.8	16.1	4.3	-20.9*	-2.2
CCC(CO)Oc1cc(NC(=O)c2ccc(N)cc2)c2ncn(C(C)C)c2c1 (stereo not drawn)	10.7	2.2	10.8	11.8	-20.0*	2.1
Cc1noc(C)c1NC(=O)N(C)C[C@H]1OCCCC[C@H](C)Oc2ccc(N(C)C)cc2C(=O)N([C@H](C)CO)C[C@@H]1C	.	.	.	-3.4	-0.6	.
CCCNC(=O)C[C@@H]1CC[C@H]2[C@@H](COC[C@@H](O)CN2C(=O)C2CCOCC2)O1	.	.	.	0.4	-1.0	.
CC(C)NS(=O)(=O)c1ccc2c3c(cccc13)CC2	3.4	0.6	-2.6	.	3.0	-1.2
Cc1ccc(CSc2ncnc3onc(C)c23)cc1	0.1	0.7	-0.6	.	7.0	-8.0
O=C(O)c1ccccc1C(=O)N1CCN(Cc2ccc3c(c2)OCO3)CC1	-3.1	0.0	-5.6	0.7	5.8	1.8
CN(C)CCCNC(=O)C[C@@H]1CC[C@H](NS(=O)(=O)c2ccccc2)[C@@H](CO)O1	.	.	.	6.4	1.1	.
O=[N+]([O-])c1ccc(/C=N\N2CCN(Cc3ccccc3Cl)CC2)cc1	4.1	5.1	7.1	0.7	.	-4.1
O=C(Nc1ccccc1Cl)c1cc(C2CCCN(C(=O)OCCF)C2)on1 (stereo not drawn)	0.0	0.7	37.0*	-0.4	-22.9	.
CC(C)NC(=O)Nc1ccc2c(c1)C(=O)N([C@H](C)CO)C[C@@H](C)[C@@H](CN(C)Cc1ccncc1)OCCCC[C@H](C)O2	.	.	.	1.8	.	.
COc1ccc(N2C(=O)CC(Sc3nccc(C)n3)C2=O)c(OC)c1 (stereo not drawn)	0.5	27.5*	11.6	1.2	3.3	-0.6
O=C(c1cccc(F)c1)N1C[C@H]2[C@@H](c3ccccc31)[C@@H](CO)N2Cc1cocn1	.	.	.	99.8*	-0.3	.
Cn1c(=O)cc(OCCCC(=O)Nc2cccc(Cl)c2)c2ccccc21	17.2	20.8*	10.3	1.3	16.7	.
O=C1Nc2ccccc2/C1=N/N=C/c1cccc(O)c1	-1.5	-0.5	-0.6	0.1	1.1	4.6
Cc1cccc2cc(CN(CC3CCCO3)S(=O)(=O)c3ccccc3)c(=O)[nH]c12 (stereo not drawn)	1.7	-0.1	4.8	0.8	-24.3*	3.4
CN1C(=O)c2cc(NS(C)(=O)=O)ccc2OC[C@@H]2O[C@@H](CC(=O)NC3CCCCC3)CC[C@H]21	.	.	.	-1.6	-0.5	.
C[C@@H]1CN([C@H](C)CO)C(=O)c2cc(-c3ccc(F)cc3)cnc2O[C@H]1CN(C)C(=O)NC1CCCC1	.	.	.	6.8	-0.1	.
O=C(NC[C@H]1N[C@H](CO)[C@@H]1c1ccc(-c2cncnc2)cc1)C1CCC1	.	.	.	.	-0.8	.
O=S(=O)(c1cnc(Cl)c(Br)c1)N1CCc2ccccc21	-7.9	1.8	-10.2	-0.7	-0.9	-2.2
SMILES	MT1-MMP act inh	iPSC survival up	SKN-1 inh	Cneo AK release	Ecoli rRNA inh	DAGLB inhibitor
O=[N+]([O-])c1ccc(N/N=C/C=C/c2ccco2)cc1	-74.9	0.4	23.3	-0.9	-39.9*	6.4
Cc1nc2c(-c3ccccc3)c[nH]n2c(=O)c1Cc1ccccc1	-2.5	3.1	0.6	-2.4	-20.3*	3.1
Cc1cc(C)c(NC(=O)COC(=O)C2CCN(c3ccc(C(F)(F)F)cn3)CC2)c(Cl)c1	2.9	-0.5	35.9*	-1.9	-1.4	-5.9
Cc1cccc(/C=C/C(=O)c2ccc(NC3=NCCCS3)cc2)c1	-10.0	-2.3	60.3*	.	-40.0	5.0
O=C(C[C@H]1C[C@H]2c3cc(NS(=O)(=O)c4ccc(F)cc4)ccc3O[C@H]2[C@@H](CO)O1)NC1CCCCC1	.	.	.	-3.7	-0.5	.
COc1ccc(-c2cnc3c(c2)C(=O)N([C@H](C)CO)C[C@H](C)[C@H](CN(C)Cc2ccc(F)cc2)O3)cc1	.	.	.	98.0*	.	.
O=C(NCc1nnc(SCc2ccccc2)n1-c1ccc(F)cc1)C12CC3CC(CC(C3)C1)C2	-2.7	0.1	4.3	4.0	-51.5	-5.6
CN=c1scc(-c2ccccc2F)n1/N=C/c1ccc[nH]1	-3.4	-5.8	29.5	.	-21.6*	3.1
C/C=C/c1ccc2c(c1)O[C@@H](CN(C)C(=O)C1CC1)[C@@H](C)CN([C@H](C)CO)S2(=O)=O	.	.	.	.	-1.8	.
C[C@H]1CN([C@@H](C)CO)C(=O)c2cc(NS(=O)(=O)c3ccc(Cl)cc3)ccc2O[C@H]1CN(C)C(=O)NC1CCCCC1	.	.	.	-1.9	-4.6	.
COC(=O)Oc1ccc(/C=N/NC(=O)CN(c2ccccc2Br)S(C)(=O)=O)cc1OC	1.2	0.2	6.6	6.9	0.1	2.2
CCC(C(=O)Nc1ccc2[nH]ncc2c1)c1ccccc1 (stereo not drawn)	-0.9	61.5*	14.5	-0.4	6.5	0.2
CCOC(=O)C(C)On1c(-c2ccccc2)nc2ccc([N+](=O)[O-])cc21 (stereo not drawn)	2.0	1.7	-0.6	.	.	-1.8
O=C(/C=C/c1cccc(F)c1)c1ccc(N2CCOCC2)cc1	-3.9	-0.6	9.9	1.7	-7.8	1.1
CN(C)C(=O)C[C@@H]1C=C[C@@H](NC(=O)NC2CCCCC2)[C@H](CO)O1	.	.	.	0.1	-0.6	.
CNc1cccc2c1C(=O)c1ccccc1C2=O	25.3	-1.3	45.1*	.	-4.3	21.1
Cc1ccc(/C=C/C(=O)N(Cc2cccs2)C2CCS(=O)(=O)C2)cc1 (stereo not drawn)	5.7	0.1	-3.3	4.6	-29.0*	.
O=C(ON=C1CCN(S(=O)(=O)c2ccccc2)CC1)c1ccc(F)cc1	-3.1	-1.8	5.5	-1.6	.	1.7
CC(=O)NC[C@H]1[C@@H](c2ccc(C3=CCCC3)cc2)[C@@H](CO)N1C(=O)NC(C)C	.	.	.	119.7*	-0.1	.
O=C(O)CCNc1cc2ccccc2cc1C(=O)O	-3.1	-3.3	36.5*	-1.6	.	-2.0
CCO[C@@H]1OC(C(=O)Nc2ccccc2)=C[C@H](c2coc3ccccc3c2=O)[C@H]1CCCO	19.1	-2.4	19.5	102.5*!	-35.0	-0.1
